Article PMC3517065 (ChemMedChem, 2012)

Columns and labels:
[1] = MTT-based cell viability assay; conditions: human, HeLa cells
Method in brief: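 HeLa cells harvested in log phase, seeded at 1×10^3 per well in DMEM with 10% FBS, kept at 37 °C with 5% CO2. Test compound added 24 h after seeding from 10× stocks in DMEM; controls were DMEM alone and medium with DMSO (final 1%). At 72 h, MTT (2 mg mL−1 in PBS) added for 4 h; formazan dissolved in DMSO, A550 read. Value is the concentration reducing absorbance to 50% of control.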

[2] = system: HIV-1 in permissive cells (MT-4); conditions: which do not express A3G; cited from earlier work

## COc1ccccc1NC(=O)c1ccccc1Sc1ccccc1 [4a, N-(2-Methoxyphenyl)-2-(phenylthio)benzamide]
[1]
  CC50 at 72 h: > 100 µM

## COc1ccccc1NC(=O)c1ccccc1Sc1ccc([N+](=O)[O-])cc1 [5a (RN18), N-(2-Methoxyphenyl)-2-((4-nitrophenyl)thio)benzamide]
[2]
  inhibition of HIV-1 replication in permissive cells: not in permissive cells
[1]
  CC50 at 72 h: > 100 µM

## COc1ccccc1C(=O)Nc1ccccc1Sc1ccc([N+](=O)[O-])cc1 [5c, N-(2-(4-Nitrophenylthio)phenyl)-2-methoxybenzamide]
[1]
  CC50 at 72 h: > 100 µM

## COc1ccccc1NS(=O)(=O)c1ccccc1Sc1ccc([N+](=O)[O-])cc1 [5d, N-(2-Methoxyphenyl)-2-((4-nitrophenyl)thio)benzenesulfonamide]
[1]
  CC50 at 72 h: > 100 µM

## COc1ccccc1S(=O)(=O)Nc1ccccc1Sc1ccc([N+](=O)[O-])cc1 [5e, 2-Methoxy-N-(2-(4-nitrophenylthio)phenyl)benzenesulfonamide]
[1]
  CC50 at 72 h: > 100 µM

## COc1ccccc1CC(=O)Nc1ccccc1Sc1ccc([N+](=O)[O-])cc1 [5f, 2-(2-Methoxyphenyl)-N-(2-((4-nitrophenyl)thio)phenyl)acetamide]
[1]
  CC50 at 72 h: > 100 µM

## O=C(Cc1ccccc1F)Nc1ccccc1Sc1ccc([N+](=O)[O-])cc1 [5g, 2-(2-Fluorophenyl)-N-(2-((4-nitrophenyl)thio)phenyl)acetamide]
[1]
  CC50 at 72 h: > 100 µM

## COc1ccccc1NC(=O)c1ccccc1Sc1ccc(N)cc1 [6a, 2-((4-Aminophenyl)thio)-N-(2-methoxyphenyl)benzamide]
[1]
  CC50 at 72 h: > 100 µM

## COc1ccccc1C(=O)Nc1ccccc1Sc1ccc(N)cc1 [6c, N-(2-(4-Aminophenylthio)phenyl)-2-methoxybenzamide]
[1]
  CC50 at 72 h: 60 µM

## COc1ccccc1NS(=O)(=O)c1ccccc1Sc1ccc(N)cc1 [6d, 2-((4-Aminophenyl)thio)-N-(2-methoxyphenyl)benzenesulfonamide]
[1]
  CC50 at 72 h: > 100 µM

## COc1ccccc1S(=O)(=O)Nc1ccccc1Sc1ccc(N)cc1 [6e, N-(2-(4-aminophenylthio)phenyl)-2-methoxybenzenesulfonamide]
[1]
  CC50 at 72 h: 65 µM

## O=C(Nc1ccccc1CO)c1ccccc1Sc1ccc([N+](=O)[O-])cc1 [15e, N-(2-(Hydroxymethyl)phenyl)-2-((4-nitrophenyl)thio)benzamide]
[1]
  CC50 at 72 h: > 100 µM

## O=C(Nc1cccc(CO)c1)c1ccccc1Sc1ccc([N+](=O)[O-])cc1 [15f, N-(3-(Hydroxymethyl)phenyl)-2-((4-nitrophenyl)thio)benzamide]
[1]
  CC50 at 72 h: > 100 µM

## CC(C)(C)OC(=O)N1CCN(C(=O)c2ccccc2Sc2ccc([N+](=O)[O-])cc2)CC1 [15h, tert-Butyl 4-(2-((4-nitrophenyl)thio)benzoyl)piperazine-1-carboxylate]
[1]
  CC50 at 72 h: 70 µM

## COc1ccccc1NC(=O)c1ccccc1Sc1ccc([N+](=O)[O-])cc1Cl [16a, 2-(2-Chloro-4-nitrophenylthio)-N-(2-methoxyphenyl)benzamide]
[1]
  CC50 at 72 h: 50 µM

## O=C(Nc1ccc2c(c1)OCO2)c1ccccc1Sc1ccc([N+](=O)[O-])cc1Cl [16d, N-(Benzo[d][1,3]dioxol-5-yl)-2-((2-chloro-4-nitrophenyl)thio)benzamide]
[1]
  CC50 at 72 h: > 100 µM

## COc1ccccc1NC(=O)c1ccccc1Oc1ccc([N+](=O)[O-])cc1 [18a, N-(2-Methoxyphenyl)-2-(4-nitrophenoxy)benzamide]
[1]
  CC50 at 72 h: 15 µM

## O=C(Nc1ccccc1CO)c1ccccc1Oc1ccc([N+](=O)[O-])cc1 [18e, N-(2-(hydroxymethyl)phenyl)-2-(4-nitrophenoxy)benzamide]
[1]
  CC50 at 72 h: 25 µM

## COc1ccccc1NC(=O)c1ccccc1Oc1ccc(N)cc1 [19a, 2-(4-Aminophenoxy)-N-(2-methoxyphenyl)benzamide]
[1]
  CC50 at 72 h: > 100 µM

## COc1ccccc1NC(=O)c1ccccc1Oc1ccc2c(c1)OCO2 [23h, 2-(Benzo[d][1,3]dioxol-5-yloxy)-N-(2-methoxyphenyl)benzamide]
[1]
  CC50 at 72 h: > 100 µM

## COc1ccccc1C(=O)Nc1ccccc1Oc1ccc([N+](=O)[O-])cc1 [29k, 2-Methoxy-N-(2-(4-nitrophenoxy)phenyl)benzamide]
[1]
  CC50 at 72 h: > 100 µM

## COc1ccccc1C(=O)Nc1ccccc1Oc1ccc(N(C)C)cc1 [30k, N-(2-(4-(Dimethylamino)phenoxy)phenyl)-2-methoxybenzamide]
[1]
  CC50 at 72 h: > 100 µM

## COc1ccc(Oc2ccccc2NC(=O)c2ccccc2OC)cc1 [31k, 2-Methoxy-N-(2-(4-methoxyphenoxy)phenyl)benzamide]
[1]
  CC50 at 72 h: > 100 µM

## COc1ccccc1C(=O)Nc1ccccc1Oc1ccc(OC(C)=O)cc1 [32k, 4-(2-(2-Methoxybenzamido)phenoxy)phenyl acetate]
[1]
  CC50 at 72 h: > 100 µM

## COC(=O)c1ccc(Oc2ccccc2NC(=O)c2ccccc2OC)cc1 [33k, Methyl 4-(2-(2-methoxybenzamido)phenoxy)benzoate]
[1]
  CC50 at 72 h: > 100 µM

## COc1ccccc1NC(=O)c1ccccc1OCc1ccc([N+](=O)[O-])cc1 [40j, N-(2-Methoxyphenyl)-2-((4-nitrobenzyl)oxy)benzamide]
[1]
  CC50 at 72 h: > 100 µM

## COc1ccccc1C(=O)Nc1ccccc1OCc1ccc([N+](=O)[O-])cc1 [40k, N-(2-(4-Nitrobenzyloxy)phenyl)-2-methoxybenzamide]
[1]
  CC50 at 72 h: > 100 µM

## COc1ccccc1NC(=O)c1ccccc1OCc1cccc([N+](=O)[O-])c1 [41j, N-(2-Methoxyphenyl)-2-((3-nitrobenzyl)oxy)benzamide]
[1]
  CC50 at 72 h: > 100 µM

## COc1ccc(COc2ccccc2C(=O)Nc2ccccc2OC)cc1 [43j, 2-(4-methoxybenzyloxy)-N-(2-methoxyphenyl)benzamide]
[1]
  CC50 at 72 h: > 100 µM

## COC(=O)c1ccc(COc2ccccc2NC(=O)c2ccccc2OC)cc1 [45k, Methyl 4-((2-(2-methoxybenzamido)phenoxy)methyl)benzoate]
[1]
  CC50 at 72 h: > 100 µM
